Published values gathered from unrelated publications.
KMT5A: N-lysine methyltransferase KMT5A (KMT5A, Homo sapiens, UniProt Q9NQR1)

| Compound | target | assay | conditions | quantity | value |
| --- | --- | --- | --- | --- | --- |
| CN(C)C1CCN(CC#Cc2nn(C3CCCC3)c3nc(NCc4ccccc4)ncc23)C1 (stereo not drawn) | Tyrosine-protein kinase ITK/TSK (ITK, Homo sapiens, UniProt Q08881) | enzyme activity, inhibitor, FRET | 1 µM | inhibition | 5% |
| C[S+]([O-])c1ccc(-c2nc(-c3ccncc3)c(-c3ccc(F)cc3)[nH]2)cc1 (stereo not drawn) | Histone acetyltransferase p300 (EP300, Homo sapiens, UniProt Q09472) | thermal stability, DSF | 10 µM | ΔTm | 0.35 °C |
| COc1cc(-c2cc(-c3ccc(N4CCNCC4)cc3)cnc2N)cc(OC)c1OC | Tyrosine-protein kinase ABL1 (ABL1, Homo sapiens, UniProt P00519, Y253F) | enzyme activity, inhibitor | 1 µM | inhibition | 95% |
| c1ccc([C@H]2O[C@H]2c2ccccc2)cc1 | Epoxide hydrolase 1 (EPHX1, Homo sapiens, UniProt P07099) | enzyme activity, substrate | pH 9 | Km | 141 µM |
| Oc1cccc(Nc2nc(-c3ccc(F)cc3F)cs2)c1 | Androgen receptor (AR, Homo sapiens, UniProt P10275) | cell-free assay | 10 µM | inhibition | 26.5% |
| Nc1ncnc2occ(-c3ccc(NC(=O)Nc4cc(C(F)(F)F)ccc4F)cc3)c12 | Tyrosine-protein kinase ABL1, phosphorylated (ABL1, Homo sapiens, UniProt P00519, F317L) | cell-free assay, inhibitor | 20 µM | remaining signal | 9.2% |
| O=C(c1ccc(F)cc1)N(Cc1ccccc1)C1CCCCC1 | Delta-type opioid receptor (OPRD1, Homo sapiens, UniProt P41143) | ligand displacement | 10 µM | inhibition | 0% |
| Cc1ccc(Nc2nccc(N(C)c3ccc4c(C)n(C)nc4c3)n2)cc1S(N)(=O)=O | cAMP-dependent protein kinase catalytic subunit alpha (PRKACA, Bos taurus, UniProt P00517) | enzyme activity, inhibitor | 10 µM | inhibition | -19% |
| Cc1cc(O)c(C=O)c2c1C(=O)Oc1c(C)c(O)c3c(c1O2)C(O)OC3=O (stereo not drawn) | KMT5A | cell-free assay | 10 µM | inhibition | -14% |
| Cc1cc(NC(=O)c2cccc3cc(-c4cccc5[nH]nc(N)c45)ccc23)ccc1F | Tyrosine-protein kinase ABL1 (ABL1, Homo sapiens, UniProt P00519) | enzyme activity, inhibitor | 0.1 µM | activity vs control | 85% |
| O=c1c(O)cccc2cc(O)c(O)c(O)c12 | KMT5A | cell-free assay | 10 µM | inhibition | 7% |
| Cc1ccc(C(=O)Nc2ccc(CN3CCN(C)CC3)c(C(F)(F)F)c2)cc1C#Cc1cnc2cccnn12 | Serine/threonine-protein kinase RIO1 (RIOK1, Homo sapiens, UniProt Q9BRS2) | enzyme activity, inhibitor | 23.5 nM | remaining activity | 98% |
